# Results published in article PMC6606825 (Journal of Ginseng Research, 2018).
# Marks after values point to notes of the source that are not given here.
# Experiment: Pharmacokinetics of CK and its metabolite 20
# Format: in vivo, healthy Chinese volunteers
# How it was run: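 Healthy adults given one oral tablet dose fasting (overnight, or 10 h in a crossover food-effect arm); 30 subjects from the 100/200/400 mg groups were pooled with 24 from 200 mg fasting periods. Plasma was stored at −70°C, extracted with MTBE plus internal standards and assayed by LC-MS/MS. Cmax was observed and AUClast calculated by linear trapezoid, each divided by dose. The metabolite/parent ratio was also calculated. Genotyping used Sequenom MassARRAY, and log-transformed values were compared by one-way ANOVA.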
smiles,measurement,setting,value
"CC(C)=CCC[C@](C)(O)[C@H]1CC[C@]2(C)[C@@H]1[C@H](O)C[C@@H]1[C@@]3(C)CC[C@H](O)C(C)(C)[C@@H]3CC[C@]12C [20(S)-PPD, 20(S)-protopanaxadiol]",20(S)-PPD AUClast/D,"CFTR rs2106155 CC, mean (SD)",0.76 (0.87)
same,20(S)-PPD Cmax/D,"CFTR rs2106155 CC, mean (SD)",0.02 (0.02)
same,Ratio 20(S)-PPD/CK AUClast/D,"CFTR rs2106155 CC, mean (SD)",3.73 (6.73) %
same,Ratio 20(S)-PPD/CK Cmax/D,"CFTR rs2106155 CC, mean (SD)",0.80 (1.29) %
same,20(S)-PPD AUClast/D,"CFTR rs2237726 CC, mean (SD)",0.72 (0.85)
same,20(S)-PPD Cmax/D,"CFTR rs2237726 CC, mean (SD)",0.02 (0.02)
same,Ratio 20(S)-PPD/CK AUClast/D,"CFTR rs2237726 CC, mean (SD)",3.53 (6.59) %
same,Ratio 20(S)-PPD/CK Cmax/D,"CFTR rs2237726 CC, mean (SD)",0.80 (1.27) %
same,20(S)-PPD AUClast/D,"CFTR rs2237726 CT, mean (SD)",0.84 (0.78)
same,20(S)-PPD Cmax/D,"CFTR rs2237726 CT, mean (SD)",0.03 (0.03)
same,Ratio 20(S)-PPD/CK AUClast/D,"CFTR rs2237726 CT, mean (SD)",4.43 (5.17) %
same,Ratio 20(S)-PPD/CK Cmax/D,"CFTR rs2237726 CT, mean (SD)",1.42 (2.13) %
same,20(S)-PPD AUClast/D,"CFTR rs2237726 TT, mean (SD)",1.10 (0.47)
same,20(S)-PPD Cmax/D,"CFTR rs2237726 TT, mean (SD)",0.03 (0.02)
same,Ratio 20(S)-PPD/CK AUClast/D,"CFTR rs2237726 TT, mean (SD)",7.40 (10.14) %
same,Ratio 20(S)-PPD/CK Cmax/D,"CFTR rs2237726 TT, mean (SD)",1.63 (2.04) %
same,20(S)-PPD AUClast/D,"CFTR rs4148711 AA, mean (SD)",0.97 (0.49)
same,20(S)-PPD Cmax/D,"CFTR rs4148711 AA, mean (SD)",0.04 (0.02)
same,Ratio 20(S)-PPD/CK AUClast/D,"CFTR rs4148711 AA, mean (SD)",5.87 (7.37) %
same,Ratio 20(S)-PPD/CK Cmax/D,"CFTR rs4148711 AA, mean (SD)",1.40 (1.51) %
same,20(S)-PPD AUClast/D,"CFTR rs4148711 AT, mean (SD)",0.90 (0.98)
same,20(S)-PPD Cmax/D,"CFTR rs4148711 AT, mean (SD)",0.03 (0.04)
same,Ratio 20(S)-PPD/CK AUClast/D,"CFTR rs4148711 AT, mean (SD)",4.70 (7.26) %
same,Ratio 20(S)-PPD/CK Cmax/D,"CFTR rs4148711 AT, mean (SD)",1.40 (2.23) %
same,20(S)-PPD AUClast/D,"CFTR rs4148711 TT, mean (SD)",0.63 (0.57)
same,20(S)-PPD Cmax/D,"CFTR rs4148711 TT, mean (SD)",0.02 (0.02)
same,Ratio 20(S)-PPD/CK AUClast/D,"CFTR rs4148711 TT, mean (SD)",2.87 (3.42) %
same,Ratio 20(S)-PPD/CK Cmax/D,"CFTR rs4148711 TT, mean (SD)",0.66 (0.71) %
same,20(S)-PPD AUClast/D,"NR1I2 rs1464602 AA, mean (SD)",0.69 (0.50)
same,20(S)-PPD Cmax/D,"NR1I2 rs1464602 AA, mean (SD)",0.02 (0.02)
same,Ratio 20(S)-PPD/CK AUClast/D,"NR1I2 rs1464602 AA, mean (SD)",3.33 (3.32) %
same,Ratio 20(S)-PPD/CK Cmax/D,"NR1I2 rs1464602 AA, mean (SD)",0.85 (0.79) %
same,20(S)-PPD AUClast/D,"NR1I2 rs1464602 AG, mean (SD)",0.85 (0.89)
same,20(S)-PPD Cmax/D,"NR1I2 rs1464602 AG, mean (SD)",0.03 (0.03)
same,Ratio 20(S)-PPD/CK AUClast/D,"NR1I2 rs1464602 AG, mean (SD)",3.45 (6.88) %
same,Ratio 20(S)-PPD/CK Cmax/D,"NR1I2 rs1464602 AG, mean (SD)",0.80 (1.32) %
same,20(S)-PPD AUClast/D,"NR1I2 rs1464602 GG, mean (SD)",1.09 (1.05)
same,20(S)-PPD Cmax/D,"NR1I2 rs1464602 GG, mean (SD)",0.04 (0.04)
same,Ratio 20(S)-PPD/CK AUClast/D,"NR1I2 rs1464602 GG, mean (SD)",7.81 (8.88) %
same,Ratio 20(S)-PPD/CK Cmax/D,"NR1I2 rs1464602 GG, mean (SD)",2.40 (3.04) %
same,20(S)-PPD AUClast/D,"NR1I2 rs1523127 AA, mean (SD)",0.87 (0.86)
same,20(S)-PPD Cmax/D,"NR1I2 rs1523127 AA, mean (SD)",0.03 (0.03)
same,Ratio 20(S)-PPD/CK AUClast/D,"NR1I2 rs1523127 AA, mean (SD)",4.60 (7.04) %
same,Ratio 20(S)-PPD/CK Cmax/D,"NR1I2 rs1523127 AA, mean (SD)",1.27 (1.98) %
same,20(S)-PPD AUClast/D,"NR1I2 rs1523127 CA, mean (SD)",0.73 (0.52)
same,20(S)-PPD Cmax/D,"NR1I2 rs1523127 CA, mean (SD)",0.02 (0.02)
same,Ratio 20(S)-PPD/CK AUClast/D,"NR1I2 rs1523127 CA, mean (SD)",3.64 (3.52) %
same,Ratio 20(S)-PPD/CK Cmax/D,"NR1I2 rs1523127 CA, mean (SD)",0.87 (0.80) %
same,20(S)-PPD AUClast/D,"NR1I2 rs1523127 CC, n = 1",0.32 (−) ^2)
same,20(S)-PPD Cmax/D,"NR1I2 rs1523127 CC, n = 1",0.01 (−) ^2)
same,Ratio 20(S)-PPD/CK AUClast/D,"NR1I2 rs1523127 CC, n = 1",1.14 (−) ^2) %
same,Ratio 20(S)-PPD/CK Cmax/D,"NR1I2 rs1523127 CC, n = 1",0.22 (−) ^2) %
same,20(S)-PPD AUClast/D,"NR1I2 rs2276707 CC, mean (SD)",0.79 (0.54)
same,20(S)-PPD Cmax/D,"NR1I2 rs2276707 CC, mean (SD)",0.03 (0.02)
same,Ratio 20(S)-PPD/CK AUClast/D,"NR1I2 rs2276707 CC, mean (SD)",5.07 (6.48) %
same,Ratio 20(S)-PPD/CK Cmax/D,"NR1I2 rs2276707 CC, mean (SD)",1.15 (1.37) %
same,20(S)-PPD AUClast/D,"NR1I2 rs2276707 CT, mean (SD)",0.79 (0.77)
same,20(S)-PPD Cmax/D,"NR1I2 rs2276707 CT, mean (SD)",0.03 (0.03)
same,Ratio 20(S)-PPD/CK AUClast/D,"NR1I2 rs2276707 CT, mean (SD)",3.49 (4.74) %
same,Ratio 20(S)-PPD/CK Cmax/D,"NR1I2 rs2276707 CT, mean (SD)",1.12 (1.87) %
same,20(S)-PPD AUClast/D,"NR1I2 rs2276707 TT, mean (SD)",1.04 (1.19)
same,20(S)-PPD Cmax/D,"NR1I2 rs2276707 TT, mean (SD)",0.03 (0.03)
same,Ratio 20(S)-PPD/CK AUClast/D,"NR1I2 rs2276707 TT, mean (SD)",5.91 (10.37) %
same,Ratio 20(S)-PPD/CK Cmax/D,"NR1I2 rs2276707 TT, mean (SD)",1.27 (1.99) %
same,20(S)-PPD AUClast/D,"NR1I2 rs2472682 AA, mean (SD)",1.08 (1.14)
same,20(S)-PPD Cmax/D,"NR1I2 rs2472682 AA, mean (SD)",0.04 (0.04)
same,Ratio 20(S)-PPD/CK AUClast/D,"NR1I2 rs2472682 AA, mean (SD)",7.47 (9.73) %
same,Ratio 20(S)-PPD/CK Cmax/D,"NR1I2 rs2472682 AA, mean (SD)",2.06 (2.76) %
same,20(S)-PPD AUClast/D,"NR1I2 rs2472682 CA, mean (SD)",0.66 (0.50)
same,20(S)-PPD Cmax/D,"NR1I2 rs2472682 CA, mean (SD)",0.02 (0.02)
same,Ratio 20(S)-PPD/CK AUClast/D,"NR1I2 rs2472682 CA, mean (SD)",2.12 (1.73) %
same,Ratio 20(S)-PPD/CK Cmax/D,"NR1I2 rs2472682 CA, mean (SD)",0.59 (0.51) %
same,20(S)-PPD AUClast/D,"NR1I2 rs2472682 CC, mean (SD)",0.87 (0.59)
same,20(S)-PPD Cmax/D,"NR1I2 rs2472682 CC, mean (SD)",0.03 (0.02)
same,Ratio 20(S)-PPD/CK AUClast/D,"NR1I2 rs2472682 CC, mean (SD)",5.01 (4.45) %
same,Ratio 20(S)-PPD/CK Cmax/D,"NR1I2 rs2472682 CC, mean (SD)",1.17 (0.97) %
same,20(S)-PPD AUClast/D,"NR1I2 rs6785049 AA, mean (SD)",0.75 (0.59)
same,20(S)-PPD Cmax/D,"NR1I2 rs6785049 AA, mean (SD)",0.03 (0.02)
same,Ratio 20(S)-PPD/CK AUClast/D,"NR1I2 rs6785049 AA, mean (SD)",5.90 (7.79) %
same,Ratio 20(S)-PPD/CK Cmax/D,"NR1I2 rs6785049 AA, mean (SD)",1.37 (1.63) %
same,20(S)-PPD AUClast/D,"NR1I2 rs6785049 AG, mean (SD)",0.72 (0.54)
same,20(S)-PPD Cmax/D,"NR1I2 rs6785049 AG, mean (SD)",0.03 (0.02)
same,Ratio 20(S)-PPD/CK AUClast/D,"NR1I2 rs6785049 AG, mean (SD)",2.64 (2.47) %
same,Ratio 20(S)-PPD/CK Cmax/D,"NR1I2 rs6785049 AG, mean (SD)",0.69 (0.58) %
same,20(S)-PPD AUClast/D,"NR1I2 rs6785049 GG, mean (SD)",1.11 (1.21)
same,20(S)-PPD Cmax/D,"NR1I2 rs6785049 GG, mean (SD)",0.04 (0.04)
same,Ratio 20(S)-PPD/CK AUClast/D,"NR1I2 rs6785049 GG, mean (SD)",6.66 (9.43) %
same,Ratio 20(S)-PPD/CK Cmax/D,"NR1I2 rs6785049 GG, mean (SD)",1.98 (2.90) %
same,20(S)-PPD AUClast/D,"NR1I2 rs7643645 AA, mean (SD)",0.95 (0.87)
same,20(S)-PPD Cmax/D,"NR1I2 rs7643645 AA, mean (SD)",0.03 (0.03)
same,Ratio 20(S)-PPD/CK AUClast/D,"NR1I2 rs7643645 AA, mean (SD)",5.31 (8.06) %
same,Ratio 20(S)-PPD/CK Cmax/D,"NR1I2 rs7643645 AA, mean (SD)",1.16 (1.57) %
same,20(S)-PPD AUClast/D,"NR1I2 rs7643645 AG, mean (SD)",0.66 (0.76)
same,20(S)-PPD Cmax/D,"NR1I2 rs7643645 AG, mean (SD)",0.03 (0.03)
same,Ratio 20(S)-PPD/CK AUClast/D,"NR1I2 rs7643645 AG, mean (SD)",3.34 (5.02) %
same,Ratio 20(S)-PPD/CK Cmax/D,"NR1I2 rs7643645 AG, mean (SD)",1.21 (2.09) %
same,20(S)-PPD AUClast/D,"NR1I2 rs7643645 GG, mean (SD)",1.14 (0.42)
same,20(S)-PPD Cmax/D,"NR1I2 rs7643645 GG, mean (SD)",0.04 (0.02)
same,Ratio 20(S)-PPD/CK AUClast/D,"NR1I2 rs7643645 GG, mean (SD)",4.98 (4.18) %
same,Ratio 20(S)-PPD/CK Cmax/D,"NR1I2 rs7643645 GG, mean (SD)",1.03 (0.83) %
